Data set [1] is described as follows: Surface tension, Du Nouy ring tensiometer. The format is physicochemical. The note with it: aqueous solution, 25 °C; for surface tension: at 10 mM, triplicate solutions. A digest of the protocol:
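Test compound solutions were equilibrated to 25 °C. The ring was immersed 5 mm below the surface, then retracted automatically at 5 mm/min. Between measurements the ring was rinsed with water and ethanol and flamed. Solutions were prepared in triplicate.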

The next data set has as its system mice. The note with it: cited from earlier work.
The nature of data set [2]: Dynamic light scattering of aqueous solutions. The note with it: 25 °C; for z-average diameter of micelles: DLS cumulant analysis, water, concentrations above the CMC, mean ± SD. It counts as physicochemical. A digest of the protocol:
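He-Ne laser (632.8 nm) with backscatter detection at 173°, 25 °C, using water viscosity 0.8937 cP and refractive index 1.333. Samples diluted from stock in Milli-Q water and filtered (0.02 μm). Solvent scattering was subtracted and plotted against concentration, with the inflection taken as the CMC. Triton X-100 served as positive control and a non-amphiphilic peptide as negative control. Triplicate samples were each read three times. Z-average came from a single-exponential cumulant fit and size distribution from a multi-exponential fit.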

For data set [3] the following is noted: cited from earlier work.
The conditions of data set [4]: low, clinically relevant concentrations; cited from earlier work.
The nature of data set [5]: Stability of CMS in solution. The format is physicochemical. Particulars: 0.9% saline, 25 °C, over 120 hr.

Results on 4 substances are retold here after paper PMC2881163 (The journal of physical chemistry. B, 2010).

One may read the LD50 as the dose expected to kill half of the subjects tested. As to Colistin, in data set [1], the “interfacial tension after the CMC” value is recorded as “approximately 40 dynes/cm” and the surface tension is listed as 35–40 mN/m. In addition, the LD50 in the data set with mice was 217.7 mg/kg. The “z-average diameter of micelles” value in data set [2] worked out at 2.07 ± 0.3 nm.

As to Triton X-100, the “z-average diameter of micelles” value in data set [2] was determined as 8.17 ± 0.59 nm.

For colistin methanesulfonate [CMS], the surface tension in data set [1] was 35–40 mN/m. Besides, the LD50 in the data set on mice was 5.43 mg/kg. The “conversion of CMS to colistin in buffer solutions in vitro” value in data set [3] (<100 μg/mL at 37 °C) is on record as “rapid”. For the same substance, the “stability of concentrated CMS solutions with respect to formation of colistin” value in data set [3] (>70 mg/mL, relevant to commercial pharmaceutical formulations) was “stable for extended periods”. Also, the “conversion of CMS to colistin in plasma and urine in vivo” value in data set [4] is listed as “rapid”. For the same substance, in data set [5] (n = 3, HPLC of colistin formed), the “conversion of CMS to colistin, initial concentration 0.052 mM” value is on record as “Rapid conversion” and the “conversion of CMS to colistin, initial concentration 0.52 mM” value is “Less rapid conversion”. In data set [5] (n = 3, well above the CMC), the “degradation of CMS, initial concentration 5.2 mM” value was “negligible” and the “degradation of CMS, initial concentration 52 mM” value is reported as “negligible”. In addition, the “z-average diameter of micelles” value in data set [2] is reported as around 1.98 ± 0.36 nm.

“polymyxin B nonapeptide hydrochloride [PMBN]”: in data set [2] (DLS, up to 20 mM, no reliable size data could be obtained), the “light scattering above that of water” value is on record as “negligible”.
